Compound activity as filed in PubChem.
Sampled rows, rich in hits. Any-hit rate of the full collection: about 2.1%.
HTR2A ag – agonists of mouse serotonin 5-HT2A receptor (HTR2A). activation, % at 7.6 µM. P35363. hit rate 0.66% among 360,000. AID 624169. CHO-K1 mHTR2A beta-arrestin complementation, luminescence; percent of 30 µM serotonin response;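 active = activation above a run cutoff, the mean activation of all tested compounds plus 3 SD, cut at about 14% in these data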;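 also: 0% = plate median of compound wells and 100% = 30 µM serotonin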
CXCR6 inh – CXCR6 (human) receptor inhibition. inhibition, % at 20 µM. CHO-K1 PathHunter CXCR6 beta-arrestin, luminescence. AID 602244. O00574. hit rate 0.36% among 360,000; in the data active = inhibition above about 34%, passing the limit was not always enough;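 also: antagonist mode with CXCL16 agonist at 10 nM final; 0% = 10 nM CXCL16 with DMSO and 100% = unstimulated wells without agonist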
Target sequence (O00574 whole entry, looked up): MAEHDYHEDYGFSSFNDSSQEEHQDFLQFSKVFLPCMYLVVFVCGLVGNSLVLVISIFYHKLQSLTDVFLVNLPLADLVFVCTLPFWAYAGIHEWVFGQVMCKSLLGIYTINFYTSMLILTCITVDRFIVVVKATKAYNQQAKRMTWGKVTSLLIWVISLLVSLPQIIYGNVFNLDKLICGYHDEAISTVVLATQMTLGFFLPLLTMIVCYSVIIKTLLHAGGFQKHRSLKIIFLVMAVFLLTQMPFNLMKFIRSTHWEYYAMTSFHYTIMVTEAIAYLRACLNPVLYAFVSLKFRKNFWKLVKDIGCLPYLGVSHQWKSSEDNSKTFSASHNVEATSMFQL
EBI2 antag – antagonists of human EBI2 receptor. P32249. EBI2 beta-arrestin recruitment, luminescence, 7a,25-OHC stimulated. inhibition, % at 5 µM. hit rate 0.81% among 360,000. AID 651636; in the data active = inhibition above about 38%;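 also: enzyme fragment complementation signal reports receptor beta-arrestin coupling in cells; 0% = agonist plus DMSO wells and 100% = wells without agonist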
CCR6 antagonist – antagonists of human CCR6 receptor; P51684; CHO-K1 CCR6 PathHunter beta-arrestin, luminescence, CCL20-stimulated; inhibition, % at 20 µM; hit rate 0.49% among 340,000;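 active = compounds whose inhibition of the agonist-driven luminescence signal at 20 µM reaches about 50%, limit read from the data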;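 also: cells stimulated with CCL20 at 14 nM final; plate controls were DMSO with CCL20 for no effect and DMSO without agonist for full effect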
APJ ag – activates the human apelin receptor APJ; P35414; CHO-K1 APJ PathHunter beta-arrestin, luminescence; 0% DMSO wells, 100% apelin; activation, % at 20 µM; hit rate 0.11% among 330,000; AID 2520;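 active = activation more than six SD over the plate average, tested at 20 µM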;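 also: 0% = DMSO alone and 100% = apelin-13 at 10 nM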
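Incubation: overnight seeding, 90 min compound at 25 °C, 1 h detection; test system: PathHunter CHO-K1 APJ (AGTRL-1) beta-arrestin reporter cells; amount: 1000 cells/well; doses: one dose, 20 µM compound, 1% DMSO; measured by: beta-gal luminescence; measure: agonist-driven arrestin binding to APJ; benchmarks: negative DMSO alone, positive Apelin-13 at 10 nM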
APJ antag – APJ receptor antagonism; P35414; CHO-K1 APJ beta-arrestin complementation, luminescence; inhibition, % at 20 µM; hit rate 0.32% among 330,000; AID 2521;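 active = inhibition above about 40% at 20 µM, limit read from the data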;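 also: cells challenged with 10 nM apelin-13 agonist together with compound; plate controls were apelin-13 plus DMSO wells for no effect and DMSO wells lacking apelin-13 for full effect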
* hit, by the source's call; . = no result given.

SMILES	HTR2A ag	CXCR6 inh	EBI2 antag	CCR6 antagonist	APJ ag	APJ antag
CCCCN(C)C(=O)C1CCN(Cc2cccc(OCc3ccccc3)c2)CC1	-6	11	22	3	-4	16
COc1ccccc1N1C(=O)CC(Sc2n[nH]c(-c3cccc(C)c3)n2)C1=O (stereo not drawn)	0	2	-9	75*	5	1
Cc1ccc(NC(=O)CSCC(=O)Nc2cc(S(=O)(=O)N3CCOCC3)ccc2OC(C)C)cc1	6	5	3	7	.	.
C=CCSc1nc2ccccc2n1C(=O)/C=C/c1ccc(OC)c(OC)c1	-2	20	46*	22	.	.
C(=C\c1ccccc1)/CN1CCN(C(c2ccnc3ccccc23)c2nnnn2-c2ccc3c(c2)OCCO3)CC1 (stereo not drawn)	-2	6	22	.	.	.
COc1ccc2c(c1)CCCC21NC(=O)N(CC(N)=O)C1=O (stereo not drawn)	-2	-2	-17	5	2	-38
O=C(NCC1COc2ccccc2O1)c1cccc(S(=O)(=O)N2CCN(c3ccccc3)CC2)c1 (stereo not drawn)	0	-2	0	3	10	-14
COc1ccc(CCNC(=O)CCS(=O)(=O)c2ccc3c(c2)NC(=O)CO3)cc1OC	3	-12	-9	8	-3	-45
Cc1cc(Cl)c(S(=O)(=O)NC2CCCC2)cc1OCC(=O)NC1CCCCC1	0	6	45*	-14	1	0
Cc1nc(N2CCN(c3ccccc3F)CC2)[nH]c(=O)c1C	-6	-2	0	1	-3	-6
O=C(Nc1nc2c(Br)cccc2s1)C1CC1	-5	-2	-14	10	1	-20
COc1cc(CCN(C(=O)c2cccc(S(C)(=O)=O)c2)C(CCc2ccccc2)c2nc3ccccc3[nH]2)cc(OC)c1 (stereo not drawn)	7	4	23	.	.	.
CCCCCSc1nncc(=O)[nH]1	3	-1	-14	7	1	30
COc1ccccc1OC(C)C(=O)Nc1ccc(S(=O)(=O)N2CCN(C)CC2)cc1 (stereo not drawn)	7	-1	6	-7	0	2
C[C@H]1CN([C@@H](C)CO)C(=O)c2cc(Br)cnc2O[C@@H]1CN(C)C(=O)Nc1ccc(C(F)(F)F)cc1	5	5	1	.	.	.
CCOc1ccc(NC(=S)N(Cc2ccc(N(C)C)cc2)Cc2ccco2)cc1	-5	3	44*	6	-5	4
FC(F)(F)c1cccc(NC(=S)N2CCN(c3cccc(C(F)(F)F)c3)CC2)c1	15*	7	-1	-4	1	-5
O=C(OCn1ncc(Cl)c(Cl)c1=O)c1cccc(C(F)(F)F)c1	-3	50*	52*	59*	-1	38
CCN(CC)c1ccc(C(=O)NNC(=O)C2CSC3(C)CCC(=O)N23)cc1 (stereo not drawn)	0	1	4	11	-3	4
O=C(NCc1ccccc1)N1CCN(c2ccc(Cl)c(Cl)c2)CC1	18*	-3	17	9	-2	4
Cc1ccc(C)c(NC(=S)N(Cc2ccc(Cl)cc2)Cc2ccc(C(=O)O)cc2)c1	10	-3	-9	8	-3	-2
COC(=O)c1cccc(NC(=O)Nc2ccc(Cl)cc2Cl)c1	-1	-9	-10	-6	-4	-13
Oc1csc(Cc2nc(-c3ccccc3F)cs2)n1	2	27	6	38	-5	6
Cc1ccccc1C(=O)NC(=S)Nc1ccc(S(=O)(=O)N2CCN(C)CC2)cc1	-8	19	8	61*	-4	5
CC1(C(=O)OCC(=O)Nc2ccc(C(N)=O)cc2)CC1(Cl)Cl (stereo not drawn)	2	-4	11	0	-1	16
COc1ccc(-c2sc(NC(=O)c3ccc(C)cc3)nc2-c2ccc([N+](=O)[O-])cc2)cc1	2	20	7	52*	-2	14
COc1cccc(/C=N/Nc2nc(Nc3ccc([N+](=O)[O-])cc3)nc(N3CCCC3)n2)c1O	-10	45*	13	69*	0	-9
